Results on 97 compounds are retold here after PubChem BioAssay AID623912 (Johns Hopkins Ion Channel Center, 2012).

As usually defined, the IC50 is the concentration that gives 50% inhibition.

Activity calls are given as the source filed them.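 Rule for the calls: active = peak KCNK3 inhibition above a set limit at some dose, plus a fitted dose-response curve; inactive = no KCNK3 inhibition, or no dose-response curve.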

Chain of Potassium channel subfamily K member 3 (Rattus norvegicus) (O54912 whole entry, looked up): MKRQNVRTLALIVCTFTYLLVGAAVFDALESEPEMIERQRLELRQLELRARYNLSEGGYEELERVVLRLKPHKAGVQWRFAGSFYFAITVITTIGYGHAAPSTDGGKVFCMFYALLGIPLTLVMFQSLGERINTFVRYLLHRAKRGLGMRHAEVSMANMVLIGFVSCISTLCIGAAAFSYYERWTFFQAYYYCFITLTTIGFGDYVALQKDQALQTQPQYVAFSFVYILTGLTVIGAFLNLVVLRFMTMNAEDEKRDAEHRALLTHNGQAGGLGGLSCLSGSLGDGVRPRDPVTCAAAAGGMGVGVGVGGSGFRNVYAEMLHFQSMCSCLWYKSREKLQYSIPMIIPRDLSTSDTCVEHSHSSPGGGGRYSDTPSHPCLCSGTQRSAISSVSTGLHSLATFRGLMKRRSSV

One assay concerns the target Potassium channel subfamily K member 3 (Rattus norvegicus) (UniProt O54912). The experiment in a line: KCNK3 off-target potassium flux block – cell-based, FluxOR thallium flux, CRC set 2, selectivity assay for KCNK9 inhibitor project, SAR follow-up (AID 623912). The settings on record: KCNK3-expressing cells, FluxOR thallium flux fluorescence. The method in brief: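 Assay system: tetracycline-induced CHO cells expressing rat KCNK3 potassium channel. Probe or stimulus: Tl+/K+ sulfate stimulus buffer (5x stock). Dosing: concentration series of compound. Incubation: dye 90 min, compound 20 min, both room temperature. Measured by: FluxOR Tl+ flux fluorescence. Evaluation: IC50 from normalized flux signal. Replicates: duplicate or more.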
With `CC(c1ccccc1)n1c(-c2ccco2)n[nH]c1=S` (configuration not stated), the concentration for half-maximal inhibition (IC50) is 0.567 µM.
On the same count and under the same terms, as for `Cc1cccc(C(=O)Nc2cccc(NC(=O)c3cccc(C(F)(F)F)c3)c2)c1`, the figure is 0.011 µM; as for `Cc1cccc(C(=O)Nc2cccc(NC(=O)C3CCCCC3)c2)c1`, 0.017 µM.
Take `Cc1cccc(C(=O)Nc2cccc(NC(=O)c3ccccc3OCC(C)C)c2)c1`: the IC50 is 0.206 µM.
The same measure, in the same setting: as for `Cc1cccc(C(=O)Nc2cccc(NC(=O)c3ccccc3C)c2)c1`, the figure is 0.0908 µM; as for `CC(c1cccc2ccccc12)n1c(-c2ccco2)n[nH]c1=S` (configuration not stated), 0.561 µM; as for `Cc1cccc(C(=O)Nc2cccc(NC(=O)c3cccs3)c2)c1`, 0.003 µM.
Take `CCOc1ccccc1NC(=O)c1cccc(NC(=O)C2CCCCC2)c1`: the half-maximal inhibitory concentration (IC50) was 0.0669 µM.
In the case of `CCOc1ccccc1NC(=O)c1cccc(NC(=O)C2CC2)c1`, the IC50 was 1.07 µM.
In the case of `CCOc1ccccc1NC(=O)c1cccc(NC(=O)c2ccccc2C)c1`, the IC50 is 0.14 µM.
In the case of `Cc1cccc(C(=O)Nc2cccc(C(=O)Nc3ccccc3)c2)c1`, the IC50 is 0.85 µM.
Regarding `O=C(Nc1ccccc1Cl)c1cccc(NC(=O)C2CCCC2)c1`, the IC50 was 0.202 µM.
In the case of `Cc1cccc(C(=O)Nc2cccc(NC(=O)c3ccccc3)c2)c1`, the IC50 was 0.0963 µM.
In the case of `CC(C1CC2CCC1C2)n1c(-c2ccco2)n[nH]c1=O` (configuration not stated), the IC50 is 0.181 µM.
Take `CCOc1ccccc1NC(=O)c1cccc(NC(=O)c2cccc(C)c2)c1`: the IC50 is 0.017 µM.
`O=C(Nc1cccc(NC(=O)C2CCCCC2)c1)c1ccccc1`: the 50% inhibitory concentration (IC50) was 0.0792 µM.
Same read-out and setting: for `CC(C)n1c(-c2ccco2)n[nH]c1=S` the value was 0.0922 µM; for `CC(C1CC2CCC1C2)n1c(SCc2ccccc2)nnc1-c1ccco1` (configuration not stated), 1.66 µM; for `CC(C1CC2CCC1C2)n1c(-c2ccccc2F)n[nH]c1=S` (configuration not stated), 2.2 µM.
On to `COc1cccc(-c2nnc(S(C)(=O)=O)n2C(C)C2CC3CCC2C3)c1` (configuration not stated), for which the half-inhibitory concentration (IC50) was 0.106 µM.
The same measure, in the same setting: as for `CC(C1CC2CCC1C2)n1c(-c2cccnc2)n[nH]c1=S` (configuration not stated), the figure is 1.02 µM; as for `CC(C1CC2CCC1C2)n1c(-c2ccco2)nnc1C(F)(F)F` (configuration not stated), 1.18 µM; as for `COc1ccccc1C(=O)Nc1cc(NC(=O)c2ccccc2C(C)C)ccc1F`, 0.01 µM.
Turning to `O=C(Nc1cccc(NC(=O)c2ccccc2Cl)c1)c1ccccc1`, the IC50 was 0.311 µM.
Still for that read-out and setting: as for `O=C(Nc1cccc(NC(=O)c2cccc(Cl)c2)c1)c1ccccc1`, the figure is 0.12 µM; as for `Cc1ccc(-c2n[nH]c(=S)n2C(C)C2CC3CCC2C3)cc1` (configuration not stated), 0.77 µM; as for `O=C(Nc1cccc(NC(=O)c2ccc(F)cc2)c1)c1ccccc1`, 0.306 µM.
With `COc1ccccc1NC(=O)c1cccc(NC(=O)C2CCCCC2)c1`, the IC50 is 0.086 µM.
Still for that read-out and setting: as for `CCOc1ccccc1NC(=O)c1cccc(NC(=O)C2CCOC2)c1` (configuration not stated), the figure is 1.33 µM; as for `S=c1[nH]nc(-c2ccco2)n1C1CC2CCC1C2` (configuration not stated), 0.037 µM.
With `CC(C1CC2CCC1C2)n1c(-c2ccco2)n[nH]c1=S` (configuration not stated), the half-maximal inhibitory concentration (IC50) is 0.341 µM.
On the same count and under the same terms, as for `CCOc1ccccc1NC(=O)c1cccc(NC(=O)c2cccc(C(F)(F)F)c2)c1`, the figure is 0.232 µM; as for `CCOc1ccccc1NC(=O)c1cccc(NC(=O)c2ccccc2)c1`, 0.121 µM; as for `COc1ccccc1C(=O)Nc1cccc(NC(=O)c2ccccc2OC(F)(F)F)c1`, 0.004 µM.
With `O=C(Nc1cccc(NC(=O)c2ccccn2)c1)c1ccccc1`, the IC50 was 0.0858 µM.
As to `CCOc1ccccc1NC(=O)c1cccc(NC(=O)c2cccc(OC)c2)c1`, the IC50 is 0.005 µM.
The same measure, in the same setting: for `CN(C)c1ccc(C(=O)Nc2cccc(NC(=O)c3ccccc3)c2)cc1` the value was 0.259 µM; for `Cc1cccc(S(=O)(=O)Nc2cccc(NC(=O)c3ccccc3)c2)c1`, 1.45 µM; for `CCOc1ccccc1NC(=O)c1cccc(NC(=O)C2CCCC2)c1`, 0.0683 µM.
As to `CCOc1ccccc1NC(=O)c1cccc(NC(=O)c2ccccc2C(F)(F)F)c1`, the IC50 is 0.0295 µM.
Turning to `COc1ccccc1NC(=O)c1cccc(NC(=O)c2ccccc2OC)c1`, the IC50 is 0.008 µM.
For `O=C(Nc1cccc(NC(=O)c2ccsc2)c1)c1ccccc1`, the half-maximal inhibitory concentration (IC50) is 0.162 µM.
Same read-out and setting: for `Cc1cccc(C(=O)Nc2cccc(NC(=O)c3ccc(C(C)(C)C)cc3)c2)c1` the value was 0.184 µM; for `CC(C1CC2CCC1C2)n1c(-c2ccc(Cl)cc2)n[nH]c1=S` (configuration not stated), 0.24 µM; for `CCOc1ccccc1C(=O)Nc1cccc(NC(=O)c2ccccc2C(F)(F)F)c1`, 0.002 µM.
Turning to `COc1cccc(C(=O)Nc2cccc(NC(=O)c3ccccc3)c2)c1`, the IC50 is 0.212 µM.
On to `CCOc1ccccc1NC(=O)c1cccc(NC(=O)CC2CCCCC2)c1`, for which the IC50 is 0.217 µM.
For the compound `CC(C1CC2CCC1C2)n1c(-c2cccs2)n[nH]c1=S` (configuration not stated), the IC50 is 0.018 µM.
For `CCOc1ccccc1NC(=O)c1cccc(NC(=O)C(C)(C)C)c1`, the half-maximal inhibitory concentration (IC50) is 1.32 µM.
Same read-out and setting: for `COc1cccc(C(=O)Nc2cccc(NC(=O)c3cccc(C)c3)c2)c1` the value was 0.031 µM; for `CC(C1CC2CCC1C2)n1c(-c2ccoc2)n[nH]c1=S` (configuration not stated), 0.298 µM; for `Cc1cccc(C(=O)Nc2cccc(NC(=O)c3cccc(C)c3)c2)c1`, 0.0296 µM.
For the compound `COc1ccc(C(=O)CSc2nnc(-c3ccco3)n2C(C)C2CC3CCC2C3)cc1OC` (configuration not stated), the half-maximal inhibitory concentration (IC50) is 2.08 µM.
Same read-out and setting: as for `CCOc1ccccc1NC(=O)c1cccc(NC(=O)c2ccccc2Cl)c1`, the figure is 0.0839 µM; as for `CCOc1ccccc1NC(=O)c1cccc(NC(=O)c2cccc(Cl)c2)c1`, 0.039 µM; as for `COc1cccc(OC)c1C(=O)Nc1cccc(NC(=O)c2cccc(C)c2)c1`, 0.148 µM.
For `CCOc1ccccc1C(=O)Nc1cccc(NC(=O)c2ccccc2OC)c1`, the IC50 is 0.002 µM.
On the same count and under the same terms, as for `CC(NC(=O)c1ccco1)C1CC2CCC1C2` (configuration not stated), the figure is 0.07 µM; as for `CC(C1CCCCC1)n1c(-c2ccco2)n[nH]c1=S` (configuration not stated), 0.044 µM.
As for `CCOc1ccccc1NC(=O)c1cccc(NC(=O)c2ccccc2OC(F)(F)F)c1`, the IC50 is 0.114 µM.
Take `CCOc1ccccc1NC(=O)c1cccc(NC(=O)C2CCCO2)c1` (configuration not stated): the concentration for half-maximal inhibition (IC50) was 0.129 µM.
Still for that read-out and setting: for `CC(C1CC2CCC1C2)N(C)C(=O)c1ccco1` (configuration not stated) the value was 0.006 µM; for `COc1ccccc1C(=O)Nc1cccc(NC(=O)c2cccc3ccccc23)c1`, 0.003 µM; for `CC(C1CC2CCC1C2)n1c(-c2cccc(Cl)c2)n[nH]c1=S` (configuration not stated), 0.02 µM.
On to `CC(C1CC2CCC1C2)n1c(-c2ccccc2)n[nH]c1=S` (configuration not stated), for which the IC50 was 0.403 µM.
On the same count and under the same terms, for `COc1ccc(C(=O)Nc2cccc(NC(=O)c3ccccc3)c2)cc1` the value was 2.27 µM; for `O=C(Nc1cccc(NC(=O)c2ccco2)c1)c1ccccc1`, 0.0365 µM; for `O=C(Nc1cccc(NC(=O)c2ccoc2)c1)c1ccccc1`, 0.799 µM.
Consider `COc1cccc(-c2n[nH]c(=S)n2C(C)C2CC3CCC2C3)c1OC` (configuration not stated), for which the concentration for half-maximal inhibition (IC50) was 0.015 µM.
On to `CC(C1CC2CCC1C2)n1c(-c2cccc(F)c2)n[nH]c1=S` (configuration not stated), for which the IC50 is 0.082 µM.
In the case of `CC(C)c1ccccc1C(=O)Nc1cccc(NC(=O)c2ccccc2OC(F)(F)F)c1`, the half-inhibitory concentration (IC50) is 0.011 µM.
With `Cc1cccc(C(=O)Nc2ccc(C(=O)Nc3ccccc3)cc2)c1`, the IC50 is 0.183 µM.
As for `S=c1[nH]nc(-c2ccco2)n1CC1CC2CCC1C2` (configuration not stated), the IC50 is 0.915 µM.
Regarding `CCOc1ccccc1NC(=O)c1cccc(C(=O)NC2CCCC2)c1`, the concentration for half-maximal inhibition (IC50) was 0.342 µM.
Regarding `CC(C)Oc1ccccc1C(=O)Nc1cccc(NC(=O)c2ccccc2OC(F)(F)F)c1`, the IC50 is 0.001 µM.
Still for that read-out and setting: for `COc1ccccc1C(=O)Nc1cccc(NC(=O)c2ccccc2C)c1` the value was 0.073 µM.
On to `CCOc1ccc(NC(=O)c2cccc(NC(=O)C3CCCC3)c2)cc1`, for which the IC50 is 0.0702 µM.
Still for that read-out and setting: for `CCOc1ccccc1NC(=O)c1cccc(NC(=O)c2ccc(C(F)(F)F)cc2)c1` the value was 0.22 µM.
Regarding `COc1cc(OC)cc(-c2n[nH]c(=S)n2C(C)C2CC3CCC2C3)c1` (configuration not stated), the IC50 was 0.11 µM.
Take `Cc1cccc(C(=O)Nc2cccc(NC(=O)c3ccco3)c2)c1`: the IC50 was 0.143 µM.
Take `CCOc1ccccc1C(=O)Nc1cccc(NC(=O)C2CCCC2)c1`: the half-inhibitory concentration (IC50) is 0.108 µM.
`Cc1cccc(C(=O)Nc2cccc(NC(=O)c3ccccc3OC(F)(F)F)c2)c1`: the half-maximal inhibitory concentration (IC50) was 0.0285 µM.
Regarding `CCOc1ccccc1NC(=O)c1cccc(NC(=O)c2ccc(Cl)cc2)c1`, the IC50 was 0.139 µM.
As to `CCOc1ccccc1NC(=O)c1cccc(NC(=O)CC2CCCC2)c1`, the IC50 is 0.161 µM.
On to `S=c1[nH]nc(-c2ccco2)n1CC1CCCCC1`, for which the concentration for half-maximal inhibition (IC50) is 0.606 µM.

Still in this assay, the particulars now being: KCNK3-expressing cells, FluxOR thallium flux fluorescence; at 3 µM (top of the series).
Take `CC(C1CC2CCC1C2)n1c(-c2ccsc2)n[nH]c1=S` (configuration not stated): the “flux ratio, lower = inhibition” value was “inactive”.
Consider `Cc1cccc(C(=O)Nc2cccc(NC(=O)c3ccc(C(F)(F)F)cc3)c2)c1`, for which the “flux ratio, lower = inhibition” value is “inactive”.
For `Cc1cccc(-c2n[nH]c(=S)n2C(C)C2CC3CCC2C3)c1` (configuration not stated), the “flux ratio, lower = inhibition” value is “inactive”.
On the same count and under the same terms, as for `CC(c1ccco1)n1c(-c2ccoc2)n[nH]c1=S` (configuration not stated), the entry is “inactive”.
The same measure, in the same setting: as for `O=C(Nc1cccc(NC(=O)c2ccc(Cl)cc2)c1)c1ccccc1`, the entry is “inactive”.
On the same count and under the same terms, for `Cc1cccc(C(=O)Nc2cccc(NC(=O)c3ccccc3C(F)(F)F)c2)c1` the value was “inactive”.
Regarding `Cc1ccc(C(=O)Nc2cccc(NC(=O)c3ccccc3)c2)cc1`, the “flux ratio, lower = inhibition” value is “inactive”.
On to `Cc1cccc(NC(=O)c2cccc(NC(=O)c3ccccc3)c2)c1`, for which the “flux ratio, lower = inhibition” value is “inactive”.
Consider `O=C(Nc1cccc(NC(=O)c2ccc(C(F)(F)F)cc2)c1)c1ccccc1`, for which the “flux ratio, lower = inhibition” value is “inactive”.
In the case of `CC(C1CC2CCC1C2)n1c(SCC#N)nnc1-c1cccs1` (configuration not stated), the “flux ratio, lower = inhibition” value was “inactive”.
Still for that read-out and setting: as for `COc1ccc(-c2n[nH]c(=S)n2C(C)C2CC3CCC2C3)cc1` (configuration not stated), the entry is “inactive”; as for `CC(C1CC2CCC1C2)n1c(SC(F)F)nnc1-c1ccco1` (configuration not stated), “inactive”.
